Results pooled from the literature.
Lines come from different studies, so protocols differ.
Target: Serine/threonine-protein kinase PLK1 (PLK1, Homo sapiens, UniProt P53350)

N#CCCc1ccc2c(c1)-c1[nH]c3ccc([N+](=O)[O-])cc3c1CC(=O)N2  remaining signal (cell-free assay; 0.5 µM): 101%
COc1cc(Nc2cnc(C#N)c(O[C@H](C)CN(C)C)n2)ncc1-c1cnn(C)c1  remaining activity (enzyme activity; inhibitor; radiometric; 1 µM): 88%
CNCc1ccccc1-c1csc([C@H](C)Nc2nc(C)nc3cc(OC)c(OC)cc23)c1  remaining binding (cell-free assay; competition with immobilised ligand; 1 µM): 85%
Cc1sc(C(=O)NC2COC2)cc1-n1cc(NC(=O)Nc2c(F)cccc2Cl)cn1  remaining activity (enzyme activity; inhibitor; 10 µM): 102%
CS(=O)(=O)Nc1cccc(-c2csc(NC(=O)CSc3nc4nccnc4c(=O)n3CCc3ccccc3)n2)c1  inhibition (enzyme activity; inhibitor; 10 µM): 11%
O=C(NC[C@@H]1[C@H]2CN(C(=O)OCc3cc(C(F)(F)F)cc(C(F)(F)F)c3)C[C@@H]12)c1ccc2[nH]nnc2c1  remaining binding (cell-free assay; competition with immobilised ligand; 1 µM): 100%
COc1cc(/C=C/C(=O)CC(=O)/C=C/c2ccc(O)c(OC)c2)ccc1O  activity vs control (enzyme activity; inhibitor; 1 µM): 75%
CN1CC(Oc2cnc(C#N)cc2-c2ccn3nc(NC(=O)C4CC4)cc3c2)C1  inhibition (enzyme activity; inhibitor; 1 µM): 6%
CC/C(=N\NC(=O)NCc1cccc(O)c1)c1ccc(O)c(C)c1O  inhibition (enzyme activity; inhibitor; 0.1 µM): -2.6%
CCN(CC)CCNC(=O)c1c(C)[nH]c(/C=C2\C(=O)Nc3ccc(F)cc32)c1C  remaining signal (cell-free assay; 0.5 µM): 96.4%
Cc1c(NC(=O)c2cc(C(N)=O)nc3cc(F)ccc23)c(C(F)(F)F)nn1Cc1ccc(C(C)(C)C)cc1  remaining binding (cell-free assay; competition with immobilised ligand; 1 µM): 99%
CN(C)C1CCN(CC#Cc2nn(C3CCCC3)c3nc(NCc4ccccc4)ncc23)C1 (stereo not drawn)  inhibition (enzyme activity; inhibitor; FRET; 0.1 µM): -1%
Cc1ccc(NC(=O)c2ccc(CN3CCN(C)CC3)cc2)cc1Nc1nc(-c2cccnc2)cs1  remaining signal (cell-free assay; 0.5 µM): 101%
Nc1nc(NC2CCCCC2)sc1C(=O)c1ccccc1  remaining activity (enzyme activity; inhibitor; 10 µM): 82%
COc1cc2ncnc(Nc3ccc(Oc4ccccc4)cc3C)c2cc1OC  inhibition (enzyme activity; inhibitor; 1 µM): 3%
CCCOc1ccc(OC)c(F)c1C(=O)c1ccc(C(=O)N[C@@H]2CNC[C@H]2NC(=O)c2ccc3[nH]ncc3c2)cc1  remaining activity (enzyme activity; inhibitor; 10 µM): 105%
Cc1ccc(C(=O)NCc2ccsc2)cc1C#Cc1cn(C(C)C)c2ncnc(N)c12  activity vs control (enzyme activity; inhibitor; 1 µM): 105%
CN(c1ncccc1CNc1nc(Nc2ccc3c(c2)CC(=O)N3)ncc1C(F)(F)F)S(C)(=O)=O  inhibition (enzyme activity; inhibitor; 1 µM): 22.1%
Cc1cc(NC(=O)c2cccc(S(F)(F)(F)(F)F)c2)cc(-n2ccn3nc(-c4cccnc4)cc23)c1  remaining binding (cell-free assay; competition with immobilised ligand; 1 µM): 95.3%
FC(F)(F)Oc1cccc(-c2cnc3ccc(-c4ccncc4)nn23)c1  activity vs control (enzyme activity; inhibitor; radiometric; 5 µM): 98%
Cc1[nH]c(/C=C2\C(=O)Nc3ccc(F)cc32)c(C)c1C(=O)N[C@H]1CCN(C(=O)N(C)C)C1  remaining activity (enzyme activity; inhibitor; 0.1 µM): 126%
O=C(O)[C@@H]1[C@@H](Cn2nnc3ccccc3c2=O)CC[C@H]1C(=O)c1ccc(OCCC2CCOCC2)cc1  remaining binding (cell-free assay; competition with immobilised ligand; 1 µM): 80%
Nc1nc(Nc2ccccc2)sc1C(=O)c1c(F)cccc1F  remaining activity (enzyme activity; inhibitor; 10 µM): 86%
Cn1c(=O)n(-c2ccc(C(C)(C)C#N)cc2)c2c3cc(-c4cnc5ccccc5c4)ccc3ncc21  remaining activity (enzyme activity; inhibitor; 10 µM): 95%
CC(C)CC(=O)N1CCc2nc(-c3ccc(Br)cc3)nc(N(C)Cc3ccccc3)c2C1  remaining binding (cell-free assay; competition with immobilised ligand; 0.1 µM): 100%
C=CC(=O)Nc1cc(Nc2nccc(Nc3cc(Cl)c(F)cc3C(C)(C)O)n2)c(OC)cc1N1CC[C@@H](N(C)C)C1  inhibition (enzyme activity; inhibitor; 1 µM): 11%
Cc1ccc(NC(=O)c2ccc(C)c(C(F)(F)F)c2)cc1C#Cc1nn(C2CCC(O)CC2)c2ncnc(N)c12 (stereo not drawn)  remaining signal (cell-free assay; 10 µM): 92%
CCN(CC)c1ccc(C2=NNC(=O)CC2C)cc1[N+](=O)[O-] (stereo not drawn)  remaining activity (enzyme activity; inhibitor; 10 µM): 103%
CN(c1ccnc(CNc2nc(Nc3ccc4c(c3)CC(=O)N4)ncc2C(F)(F)F)n1)S(C)(=O)=O  remaining binding (cell-free assay; competition with immobilised ligand; 1 µM): 7.6%
CCN1CCN(Cc2ccc(NC(=O)c3ccc(C)c(Oc4ccnc5[nH]ccc45)c3)cc2C(F)(F)F)CC1  inhibition (target engagement in cells; inhibitor; chemoproteomics; Huh-7; 1 µM): -16.2%
O=c1cc(N2CCOCC2)oc2c(-c3ccccc3)cccc12  remaining signal (cell-free assay; 0.5 µM): 67.1%
CC(=O)C1=C(C)N(c2cccc(C(F)(F)F)c2)C(=O)N[C@@H]1c1ccc(C#N)nc1  remaining binding (cell-free assay; competition with immobilised ligand; 1 µM): 100%
Cc1cnc(NC2CCOCC2)nc1-n1cnc(C(=O)NC(CN)c2cc(F)cc(Cl)c2)c1 (stereo not drawn)  remaining activity (enzyme activity; inhibitor; radiometric; 1 µM): 103%
